A word on the inhibition in vivo: it is how much of the control response was suppressed.

The source of these data is ChEMBL document CHEMBL3272249, “Esters of N-tert-butylarterenol. Long-acting new bronchodilators with reduced cardiac effects” (J Med Chem, 1976).

Series [1] deals with Canis familiaris. The series can be described thus: Bronchodilator activity in dog assessed as time of inhibition of carbachol or histamine-induced bronchoconstriction at 140 to 280 mg/kg, iv relative to control. In kind it is functional, Canis lupus familiaris. The conditions noted are these: dose mg/kg 140-280. Put shortly:
(§1)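 Dog airway model: anesthetized, cannulated via a nonbreathing valve, with airway pressure changes recorded after iv carbachol (2–4 μg/kg) or histamine diphosphate (20–50 μg/kg) challenge, each agonist in different animals. Compounds were given iv, intraduodenally or intratracheally from fresh aqueous stocks diluted in saline. Duration (h) of inhibition of induced bronchoconstriction was followed, and the two agonist datasets were pooled.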

Series [2] has as its system Canis familiaris. As to the kind of experiment: Bronchodilator activity in dog assessed as time of inhibition of carbachol or histamine-induced bronchoconstriction at 140 mg/kg, id relative to control. The following applies: route intraduodenal. The series is classed as functional, Canis lupus familiaris. Put shortly: as §1
Series [3] deals with Canis familiaris. The series can be described thus: Bronchodilator activity in dog assessed as time of inhibition of carbachol or histamine-induced bronchoconstriction at 300 to 1200 mg/kg, it relative to control. The series is classed as functional, Canis lupus familiaris. The following applies: dose mg/kg 300-1200; route endotracheal. Put shortly:
as §1

The test system of series [4] is Canis familiaris. As to the kind of experiment: Bronchodilator activity in dog assessed as degree of inhibition of carbachol or histamine-induced bronchoconstriction at 140 to 280 mg/kg, iv relative to control. The conditions noted are these: dose mg/kg 140-280. In kind it is functional, Canis lupus familiaris. Summed up:
(§2)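 Anesthetized dogs, trachea cannulated with a nonbreathing valve. Bronchoconstriction induced by iv carbachol (2–4 μg/kg) or histamine diphosphate (20–50 μg/kg) in separate animals, and airway pressure recorded by transducer. Drug stocks were made fresh in distilled water, diluted in saline and kept on ice. Read-out was percent inhibition of control constriction, averaged over at least three dogs per dose at the higher dose. Carbachol and histamine data were combined.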

Series [5] relates to Canis familiaris. As to the kind of experiment: Bronchodilator activity in dog assessed as degree of inhibition of carbachol or histamine-induced bronchoconstriction at 140 mg/kg, id relative to control. The series is classed as functional. The following applies: Canis lupus familiaris, route intraduodenal. Summed up:
as §2

The subject of series [6] is Canis familiaris. The series can be described thus: Bronchodilator activity in dog assessed as degree of inhibition of carbachol or histamine-induced bronchoconstriction at 300 to 1200 mg/kg, it relative to control. The series is classed as functional, Canis lupus familiaris. The following applies: dose mg/kg 300-1200; route endotracheal. Put shortly:
as §2

For series [7], the system named is Canis familiaris. As to the kind of experiment: Cardiotoxicity in spontaneously respiring dog assessed as time of increase in heart rate at 200 to 400 mg/kg, id relative to control. In kind it is toxicity, organism-based, Canis lupus familiaris. Also on record: dose 200-400 mg/kg, route intraduodenal. The conditions noted are these: in vivo, other. Put shortly: (§3)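 Anesthetized, spontaneously respiring dogs. Heart rate was taken from a lead II EKG, and blood pressure from the right femoral artery by transducer. The increase in heart rate (beats/min) was scored on a graded scale with more than 4 dogs per dose, and its duration was recorded. Drugs were dissolved fresh in distilled water, diluted in physiological saline and kept on ice.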

Series [8] deals with Canis familiaris. The series can be described thus: Cardiotoxicity in spontaneously respiring dog assessed as degree of increase in heart rate at 4 to 8 mg/kg, iv relative to control. In kind it is toxicity, organism-based, Canis lupus familiaris. Also noted: dose 4-8 mg/kg, route intravenous. The conditions noted are these: in vivo. Summed up: as §3
The subject of series [9] is Canis familiaris. The series can be described thus: Bronchodilator activity in dog assessed as degree of inhibition of carbachol or histamine-induced bronchoconstriction at 4 to 8 mg/kg, iv relative to control. The series is classed as functional, Canis lupus familiaris. The following applies: dose mg/kg 4-8. Summed up: as §2
The test system of series [10] is Canis familiaris. As to the kind of experiment: Bronchodilator activity in dog assessed as time of inhibition of carbachol or histamine-induced bronchoconstriction at 200 to 400 mg/kg, id relative to control. The series is classed as functional, Canis lupus familiaris. The following applies: dose mg/kg 200-400; route intraduodenal. Put shortly: as §1
Series [11] deals with Canis familiaris. As to the kind of experiment: Bronchodilator activity in dog assessed as degree of inhibition of carbachol or histamine-induced bronchoconstriction at 200 to 400 mg/kg, id relative to control. The conditions noted are these: dose mg/kg 200-400; route intraduodenal. The series is classed as functional, Canis lupus familiaris. Summed up: as §2
Series [12] concerns Canis familiaris. As to the kind of experiment: Bronchodilator activity in dog assessed as time of inhibition of carbachol or histamine-induced bronchoconstriction at 4 to 8 mg/kg, iv relative to control. The series is classed as functional, Canis lupus familiaris. The following applies: dose mg/kg 4-8. Put shortly:
as §1

Series [13] concerns Canis familiaris. As to the kind of experiment: Cardiotoxicity in spontaneously respiring dog assessed as degree of increase in heart rate at 200 to 400 mg/kg, id relative to control. In kind it is toxicity, organism-based, Canis lupus familiaris. Also noted: dose 200-400 mg/kg, route intraduodenal. The following applies: in vivo, other. Summed up:
as §3

For series [14], the system named is Canis familiaris. The series can be described thus: Bronchodilator activity in dog assessed as time of inhibition of carbachol or histamine-induced bronchoconstriction at 400 to 800 mg/kg, it relative to control. In kind it is functional, Canis lupus familiaris. The following applies: dose mg/kg 400-800; route endotracheal. Summed up: as §1
Series [15] has as its system Canis familiaris. As to the kind of experiment: Bronchodilator activity in dog assessed as degree of inhibition of carbachol or histamine-induced bronchoconstriction at 400 to 800 mg/kg, it relative to control. The following applies: dose mg/kg 400-800; route endotracheal. In kind it is functional, Canis lupus familiaris. Summed up: as §2
Series [16] deals with Canis familiaris. As to the kind of experiment: Cardiotoxicity in spontaneously respiring dog assessed as time of increase in heart rate at 4 to 8 mg/kg, iv relative to control. The series is classed as toxicity, organism-based, Canis lupus familiaris. Also on record: dose 4-8 mg/kg, route intravenous. The conditions noted are these: in vivo. Summed up:
as §3

The subject of series [17] is Canis familiaris. As to the kind of experiment: Bronchodilator activity in dog assessed as time of inhibition of carbachol or histamine-induced bronchoconstriction at 50 mg/kg, id relative to control. In kind it is functional, Canis lupus familiaris. The conditions noted are these: route intraduodenal. Summed up:
(§4)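 Anesthetized dogs with an airway cannula and a nonbreathing valve. Bronchoconstriction was induced by iv carbachol (2–4 μg/kg) or histamine diphosphate (20–50 μg/kg) and read as change in airway pressure by transducer. Each compound was tested against both agonists in different dogs, and the results were combined and averaged. Effect is % inhibition of control constriction, with at least three dogs per dose. Drugs were dissolved fresh in distilled water, diluted in saline and kept on ice.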

For series [18], the system named is Canis familiaris. The series can be described thus: Bronchodilator activity in dog assessed as time of inhibition of carbachol or histamine-induced bronchoconstriction at 5 mg/kg, iv relative to control. In kind it is functional, Canis lupus familiaris. Summed up:
as §4

Series [19] deals with Canis familiaris. As to the kind of experiment: Bronchodilator activity in dog assessed as degree of inhibition of carbachol or histamine-induced bronchoconstriction at 5 mg/kg, iv relative to control. The following applies: Canis lupus familiaris. The series is classed as functional. Summed up:
as §2

Series [20] concerns Canis familiaris. The series can be described thus: Bronchodilator activity in dog assessed as degree of inhibition of carbachol or histamine-induced bronchoconstriction at 50 mg/kg, id relative to control. In kind it is functional. The conditions noted are these: Canis lupus familiaris, route intraduodenal. Put shortly:
as §2

Structures are written as SMILES.

As for `CS(=O)(=O)O.Cc1cccc(C(=O)Oc2ccc([C@@H](O)CNC(C)(C)C)cc2OC(=O)c2cccc(C)c2)c1`, the Time is over 3 h in the series on Canis familiaris [1], 2 h in the series with Canis familiaris [2] and under 4 h with Canis familiaris [3]. Also, the “inhibition (INH)” value in the series with Canis familiaris [4] is given as over 70%; in the series with Canis familiaris [6] it was 45%. Besides, in the series with Canis familiaris [5], the inhibition in vivo at 140 mg/kg was 45%.

Take `CC(C)CC(=O)Oc1ccc([C@@H](O)CNC(C)(C)C)cc1OC(=O)CC(C)C.Cl`: the Time in the series with Canis familiaris [7] is under 3 h; in the series on Canis familiaris [10], 3 h; in the series with Canis familiaris [12], under 2 h; with Canis familiaris [14] it was under 2 h; in the series on Canis familiaris [16], under 1 h. The Activity with Canis familiaris [8] came to 20 beats/min; with Canis familiaris [13], 40 beats/min. The “inhibition (INH)” value was over 70% in the series with Canis familiaris [9], 45% in the series with Canis familiaris [11] and over 70% in the series on Canis familiaris [15].

With `CC(C)(C)NC[C@H](O)c1ccc(OC(=O)C2(C)CC2)c(OC(=O)C2(C)CC2)c1.Cl`, the Time with Canis familiaris [17] is 2 h; in the series with Canis familiaris [18], under 1 h. Besides, the inhibition in vivo at 5 mg/kg in the series with Canis familiaris [19] is 45%. In addition, in the series on Canis familiaris [20], the inhibition in vivo at 50 mg/kg turned out to be 45%.
